Compound activity (PubChem BioAssay)
Sampled rows, rich in hits. Any-hit rate of the full collection: about 2.3%.
OXTR potentiate – potentiates the human oxytocin receptor response | activation, % at 3 µM | CHO-OTR cells, Fluo-8 calcium fluorescence, potentiator mode; 0% = oxytocin EC15, 100% = EC100 | P30559 | 320,000 tested, 0.061% active;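 active = activation above that plate's cutoff, the mean activation of tested compounds plus 3 SD, cut at about 6.6% in these data, passing the limit was not always enough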;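 also: 100% uses oxytocin at 75 nM as the full agonist control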
Target sequence (P30559 whole entry, looked up): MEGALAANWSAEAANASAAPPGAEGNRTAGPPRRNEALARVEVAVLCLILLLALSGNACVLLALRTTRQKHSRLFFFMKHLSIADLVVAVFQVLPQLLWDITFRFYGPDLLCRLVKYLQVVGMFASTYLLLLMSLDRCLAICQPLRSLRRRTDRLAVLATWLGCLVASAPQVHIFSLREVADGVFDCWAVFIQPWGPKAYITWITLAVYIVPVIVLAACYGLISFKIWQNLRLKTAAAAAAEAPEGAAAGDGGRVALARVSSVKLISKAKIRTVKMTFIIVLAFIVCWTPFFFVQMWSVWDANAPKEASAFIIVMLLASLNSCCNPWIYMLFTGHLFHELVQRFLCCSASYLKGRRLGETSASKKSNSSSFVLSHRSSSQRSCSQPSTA
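Measured by – Fluo-8 calcium dye fluorescence · Test system – human OTR in CHO cells · Dosing – one concentration, 3.0 µM compound · Controls – EC15 oxytocin alone as 0%, 75 nM oxytocin as 100% · Evaluation – normalized max/min fluorescence ratio, % activation · Timing – 6 min pre-incubation, 100 s read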
TAAR1 antagonist – human TAAR1 antagonism; AID 624466; Q96RJ0; CHO RD-HGA16 TAAR1, Fluo-8 calcium fluorescence, antagonist; inhibition, % at 3 µM; 360,000 tested, 1.5% active;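 active = inhibition above a per-plate cutoff, the mean inhibition of test compounds on that plate plus 3 SD, cut at about 49% in these data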;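 also: 0% = DMSO plus EC80 beta-PEA response and 100% = DMSO alone without agonist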
Target sequence (Q96RJ0 whole entry, looked up): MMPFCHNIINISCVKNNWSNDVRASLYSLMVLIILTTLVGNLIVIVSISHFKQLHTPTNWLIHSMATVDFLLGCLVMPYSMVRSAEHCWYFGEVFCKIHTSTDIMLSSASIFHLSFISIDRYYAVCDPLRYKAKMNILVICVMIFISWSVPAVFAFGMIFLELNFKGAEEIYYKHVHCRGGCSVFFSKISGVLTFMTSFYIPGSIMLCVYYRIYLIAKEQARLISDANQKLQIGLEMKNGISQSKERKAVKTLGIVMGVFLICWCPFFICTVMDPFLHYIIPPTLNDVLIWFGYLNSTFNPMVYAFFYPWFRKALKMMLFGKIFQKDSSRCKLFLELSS
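Material: CHO RD-HGA16 cells bearing hTAAR1; compound dosing: one-point dosing, 3 µM nominal final; schedule: dye loading 75 min at 37 °C, then 30 min room temperature; measured by: calcium fluorescence with Fluo-8; control set: vehicle and agonist controls; replication: n of 1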
OXTR agonist – agonists of human oxytocin receptor; AID 2435; P30559; 320,000 tested, 0.32% active; CHO-OTR cells, Fluo-8 calcium fluorescence; normalized: DMSO 0%, oxytocin 100%; activation, % at 3 µM;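 active = activation above the mean of all tested compounds plus 3 SD, cutoff set per screening run, cut at about 20% in these data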;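 also: peak over basal fluorescence ratio from a 100 s FLIPR kinetic read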
TAAR1 ag – human TAAR1 agonism | activation, % at 3 µM | 360,000 tested, 0.99% active | CHO RD-HGA16 TAAR1, Fluo-8 calcium fluorescence; vehicle wells 0%, saturating PEA agonist 100%;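 active = activation above the mean activation of all test compounds in the run plus 3 SD, cut at about 38% in these data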
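Benchmarks: low control DMSO, high control PEA (EC100); System: CHO RD-HGA16 cells carrying human TAAR1 plus Gα16; Detection: Fluo-8 fluorescence, 5 s baseline then 140 s kinetic read; Schedule: 17-24 h plating, Fluo-8 75 min 37 °C, 30 min RT; Read-out basis: % activation from peak over basal fluorescence ratio, DMSO-to-PEA scaled.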
V1aR counter – counter-screen for oxytocin receptor agonists: human V1a receptor agonists. P37288. CHO-V1R cells, Fluo-8 calcium fluorescence, agonist mode; 0% DMSO, 100% 3 nM vasopressin. activation, % at 3 µM. 320,000 tested, 0.25% active;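 active = activation above the mean activation of all tested compounds plus 3 SD, per screening run, cut at about 20% in these data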;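 also: signal is peak over basal fluorescence ratio across a 100 second FLIPR read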
OXTR agonist cf – human OXTR agonism, confirmation | shares compounds with OXTR agonist | CHO-OTR cells, Fluo-8 calcium fluorescence, agonist | activation, % at 3 µM | 390 tested, 20% active;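 active = mean activation above about 20% derived from the earlier single-dose screen, limit read from the data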;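 also: peak over minimum fluorescence ratio per well during a 100 second FLIPR read; 0% = DMSO alone and 100% = oxytocin high control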
V1aR counter 3x – counter-screen for oxytocin receptor agonists: V1a receptor agonists; CHO-V1R cells, Fluo-8 calcium fluorescence, agonist; 390 tested, 10% active; activation, % at 3 µM; shares compounds with OXTR agonist; AID 434991;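 active = mean activation over triplicate exceeds the hit threshold set in the earlier primary screen, cut at about 20% in these data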;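 also: peak over basal fluorescence ratio within a 100 second read; 0% = DMSO alone and 100% = 3 nM vasopressin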
Active calls of the source: *.

CC(=O)Nc1cccc(-n2nnc(SCC(=O)Nc3ccc(F)c(Cl)c3)n2)c1 was read as OXTR potentiate -14.1, TAAR1 antagonist 14.1, OXTR agonist 7.3, TAAR1 ag 6.1 and V1aR counter 5.8.
`Cc1[nH]n(-c2ccccc2)c(=O)c1C(c1cccc([N+](=O)[O-])c1)c1c(C)[nH]n(-c2ccccc2)c1=O` gave OXTR potentiate -12.0, TAAR1 antagonist 46.2, OXTR agonist 24.2*, TAAR1 ag 14.1, V1aR counter 10.2, OXTR agonist cf 8.4 and V1aR counter 3x 8.3.
For CC1CCCC(C)N1C(=O)c1ccc(CS(=O)(=O)c2ccccc2)cc1 (centres undefined) the results were OXTR potentiate -10.8, TAAR1 antagonist -2.4, OXTR agonist 4.1, TAAR1 ag 3.8 and V1aR counter 5.6.
`C=CCn1c(COc2cccc3ccc(C)nc23)nnc1SCC(=O)OC` gave OXTR potentiate -11.0, TAAR1 antagonist -14.7, OXTR agonist -0.9, TAAR1 ag 8.9 and V1aR counter 0.3.
O=c1c2[nH]c3ccc(F)cc3c2nc2n1CCS2 was read as OXTR potentiate -0.6, TAAR1 antagonist -6.7, OXTR agonist 2.2, TAAR1 ag 0.7 and V1aR counter 4.4.
C=CCOc1ccc(/C=C/C(=O)OCC(=O)NNC(=O)c2ccccc2F)cc1 was read as OXTR potentiate -3.9, TAAR1 antagonist -15.4, OXTR agonist 10.2, TAAR1 ag 2.9 and V1aR counter 8.9.
CCCCC1(c2ccc(F)cc2)NC(=O)N(CC(=O)Nc2ccc(N3CCOCC3)cc2)C1=O (centres undefined) was read as OXTR potentiate -10.8, TAAR1 antagonist 28.9, OXTR agonist 21.1*, TAAR1 ag 37.4, V1aR counter 12.5, OXTR agonist cf 9.8 and V1aR counter 3x 8.5.
For CCP(=O)(c1ccccc1)C(C)(C)O (centres undefined) the results were OXTR potentiate -6.6, TAAR1 antagonist -3.0, OXTR agonist 0.1, TAAR1 ag 1.3 and V1aR counter -0.3.
CC(C)Oc1ccc(C(CCN)C2CCCCC2)cc1 (centres undefined) was read as OXTR potentiate -17.5, TAAR1 antagonist 11.3, OXTR agonist 20.7*, TAAR1 ag 47.5*, V1aR counter 6.4, OXTR agonist cf 17.0 and V1aR counter 3x 7.6.
For Cc1cccc(NC(=O)C2C(c3ccccc3)C2(Cl)Cl)c1 (centres undefined) the results were OXTR potentiate -29.6, TAAR1 antagonist -12.5, OXTR agonist -0.6, TAAR1 ag 0.8 and V1aR counter -0.8.
`COc1cc(/C=C2\Oc3cc(O)ccc3C2=O)ccc1O` gave OXTR potentiate -10.6, TAAR1 antagonist 9.8, OXTR agonist 22.0*, TAAR1 ag 4.5, V1aR counter 11.7, OXTR agonist cf 12.9 and V1aR counter 3x 21.4*.
Screening CC(=O)c1ccc(N2CCN(c3ccccc3O)CC2)c([N+](=O)[O-])c1 returned OXTR potentiate -33.2, TAAR1 antagonist 50.9*, OXTR agonist 23.4*, TAAR1 ag 15.7, V1aR counter 14.8, OXTR agonist cf 14.4 and V1aR counter 3x 12.5.
Screening COc1ccc(CC2C(=O)OC(C)(C)OC2=O)cc1 returned OXTR potentiate -10.2, TAAR1 antagonist 4.3, OXTR agonist -0.3, TAAR1 ag 7.2 and V1aR counter -1.0.
`COC(=O)[C@@]12C[C@@H](CC(=O)N3CCCCC3)C(=O)N(Cc3ccco3)C1=CCC(C)(C)C2` gave TAAR1 antagonist -2.2 and TAAR1 ag -0.8.
`CC(=O)NC(=S)Nc1ccc(NC(=S)NC(=O)c2cccs2)cc1` gave OXTR potentiate -1.5, TAAR1 antagonist -15.8, OXTR agonist -0.2, TAAR1 ag -0.2 and V1aR counter 0.6.
`CCOc1cccc(/C=C2\NC(=S)N(c3ccccc3)C2=O)c1O` gave OXTR potentiate -23.8, TAAR1 antagonist 4.5, OXTR agonist 24.4*, TAAR1 ag 9.7, V1aR counter 11.8, OXTR agonist cf 8.2 and V1aR counter 3x 9.8.
Screening COc1ccc(-n2cnc3sc4c(c3c2=O)CCCC4)cc1 returned OXTR potentiate -5.8, TAAR1 antagonist 9.8, OXTR agonist -1.3, TAAR1 ag 7.1 and V1aR counter -0.2.
For Cc1cc(C(F)(F)F)c2c(N)c(C(=O)NC3CC3)sc2n1 the results were OXTR potentiate -6.0, TAAR1 antagonist -24.3, OXTR agonist -0.1, TAAR1 ag 10.9 and V1aR counter 0.1.
Screening Cc1ccc(S(=O)(=O)c2c(C)nn(C(C)(C)C)c2OC(=O)C(C)(C)C)cc1 returned OXTR potentiate -16.5, TAAR1 antagonist -7.0, OXTR agonist 21.2*, TAAR1 ag 25.8, V1aR counter 5.5, OXTR agonist cf 0.7 and V1aR counter 3x 3.1.
O=C(NC(=S)NNC(=O)[C@H]1C[C@@H]1c1ccccc1)c1ccc(F)cc1 was read as OXTR potentiate -19.0, TAAR1 antagonist 62.7*, OXTR agonist 34.7*, TAAR1 ag 41.0*, V1aR counter 17.9, OXTR agonist cf 21.6* and V1aR counter 3x 38.8*.
`O=[N+]([O-])c1ccc(NC(=S)NCc2ccc(F)cc2)cc1` gave OXTR potentiate -26.8, TAAR1 antagonist 38.0, OXTR agonist 22.3*, TAAR1 ag 12.2, V1aR counter 14.1, OXTR agonist cf 11.9 and V1aR counter 3x 9.9.
N#CC1=C(N)Oc2n[nH]c(-c3ccccc3)c2C12C(=O)Nc1ccccc12 (centres undefined) was read as OXTR potentiate -19.6, TAAR1 antagonist -0.6, OXTR agonist 23.4*, TAAR1 ag 3.4, V1aR counter 0.7, OXTR agonist cf 0.0 and V1aR counter 3x 0.4.
Screening CCOC(=O)C1=C(N)N2C(=O)C(C)SC2=C(C(=O)OC)C1c1ccccc1OC (centres undefined) returned OXTR potentiate -18.2, TAAR1 antagonist 13.6, OXTR agonist 31.1*, TAAR1 ag 37.5*, V1aR counter 12.6, OXTR agonist cf 6.9 and V1aR counter 3x 7.9.
`CCCC1(c2ccccc2)NC(=O)N(CC(=O)Nc2cc(C)ccc2OC)C1=O` (centres undefined) gave OXTR potentiate -12.5, TAAR1 antagonist -5.8, OXTR agonist 23.7*, TAAR1 ag 25.6, V1aR counter 7.0, OXTR agonist cf 9.6 and V1aR counter 3x 4.3.
